UHRF1 binding = blocks human UHRF1 binding to methylated DNA. Q96T88. UHRF1 binding to methylated oligo, TR-FRET. inhibition, % at 4.4 µM. 0.75% of 370,000 active. AID 687016; in the data active means inhibition above about 21%;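 further: UHRF1 SRA domain binding a hemimethylated CpG hairpin DNA probe; 0% = median of test compound wells and 100% = reference inhibitor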
TCR-CD3 inh = inhibitors of human TCR-CD3 interaction; TAMRA-labeled TCR probe fluorescence, biochemical; inhibition, % at 9.4 µM; 0.37% of 360,000 active; AID 651800; in the data active means inhibition above about 19%;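 further: recombinant mutant TCR 2C K166C tagged with TAMRA read by polarization; 0% = receptor in buffer alone and 100% = receptor with positive control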
ARFGAP1 inh = inhibits rat ARF GTPase activating protein 1 | Q62848 | Arfgap1-stimulated ARF1 GTP hydrolysis, GDP FP detection | inhibition, % at 16.5 µM | 0.26% of 360,000 active | AID 651572;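 active means inhibition above a per-plate limit, mean inhibition of low control wells plus 3 SD, cut at about 25% in these data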;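 further: 0% = DMSO wells with enzyme and 100% = wells lacking Arfgap1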
Target sequence (Q62848 1-136 limits assumed): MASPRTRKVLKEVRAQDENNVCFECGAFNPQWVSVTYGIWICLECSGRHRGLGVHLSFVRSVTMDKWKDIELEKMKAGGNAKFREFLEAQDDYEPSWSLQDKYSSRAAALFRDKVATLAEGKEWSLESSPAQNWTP
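System: truncated rat Arfgap1 GAP domain / Medium: HEPES-based buffer, pH 7.5 / Also added: N-terminally truncated human ARF1-GTP substrate / Incubation: enzyme reaction 120 min at 25 °C after 20 min preincubation / Measured by: FP of antibody-bound GDP Alexa 633 tracer, ex 620/em 688 nm / Replicates: singlicate, each compound tested once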
ASAP1 GAP inh = blocks human ASAP1-stimulated Arf1 GTP hydrolysis | inhibition, % at 16.5 µM | GDP FP detection | Q9ULH1 | 0.19% of 360,000 active; in the data active means inhibition above about 25%;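 further: 0% = vehicle with enzyme and substrate and 100% = no enzyme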
MBD2 DNA inh = blocks human MBD2 binding to methylated DNA | 0.31% of 370,000 active | TR-FRET, MBD2 binding to methylated oligonucleotide | Q9UBB5 | inhibition, % at 4.4 µM | AID 686964; in the data active means inhibition above about 13%
LEDGF integ inh = blocks HIV-1 LEDGF/p75-dependent DNA integration; TR-FRET IN-LEDGF/p75 DNA integration, Eu/Cy5; inhibition, % at 3.7 µM; 0.64% of 370,000 active; AID 743269;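 active means inhibition above the screen-wide mean plus 3 SD, cut at about 13% in these data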;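 further: signal is the Cy5 over europium emission ratio at 671 and 618 nm; 0% = plate median of compound wells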
ARFGAP1 inh conf = confirmation of rat ARFGAP1 inhibitors. shares compounds with ARFGAP1 inh. inhibition, % at 16.5 µM. ARFGAP1-stimulated ARF1 GTP hydrolysis, GDP tracer FP. 30% of 890 active;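 active means average inhibition over triplicates above the hit cutoff set in the earlier primary screen, cut at about 25% in these data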;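 further: 0% = Arfgap1 plus ARF1-GTP with DMSO and 100% = wells lacking Arfgap1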
Target sequence (Q62848 whole entry, looked up): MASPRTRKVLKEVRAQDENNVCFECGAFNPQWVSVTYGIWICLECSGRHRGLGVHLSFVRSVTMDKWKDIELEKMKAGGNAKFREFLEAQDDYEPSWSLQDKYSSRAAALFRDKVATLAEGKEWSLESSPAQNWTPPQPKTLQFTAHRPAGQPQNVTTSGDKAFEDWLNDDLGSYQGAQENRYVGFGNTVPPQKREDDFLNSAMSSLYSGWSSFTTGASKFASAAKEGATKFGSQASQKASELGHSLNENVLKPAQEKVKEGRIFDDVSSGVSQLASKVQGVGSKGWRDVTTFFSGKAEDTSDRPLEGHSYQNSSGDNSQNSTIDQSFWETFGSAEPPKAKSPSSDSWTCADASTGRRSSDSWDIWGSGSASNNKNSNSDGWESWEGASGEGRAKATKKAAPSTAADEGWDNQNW
* = called active by the depositor; nt = no result shown. Rows were chosen to be rich in hits. Some 2% of all compounds tested hit in one or more screens of this group.

SMILES | UHRF1 binding | TCR-CD3 inh | ARFGAP1 inh | ASAP1 GAP inh | MBD2 DNA inh | LEDGF integ inh | ARFGAP1 inh conf
CC1(C)CC(NC(=O)c2ccc3c(c2)OCO3)CC(C)(C)N1 | 2 | -2 | 26* | 4 | 2 | 1 | 1
COc1cc2c3nnc(-c4ccc(F)cc4)c-3cn(Cc3ccc(C)cc3)c2cc1OC | -1 | -2 | 39* | 16 | 2 | 1 | 48*
Cc1cccc(-n2c(C)nc3cc(C(=O)NCc4ccc5c(c4)OCO5)ccc32)c1 | 5 | -7 | -4 | -8 | -3 | 3 | nt
Cc1ccc(S(=O)(=O)/N=C2\C=C(Nc3cccc(C(=O)O)c3)C(=O)c3ccccc32)c(C)c1 | 2 | 0 | 2 | 19 | -2 | 11 | nt
COc1ccc(NC(=O)C2CCCN(S(=O)(=O)c3ccc4c(c3)CC(C)N4C(C)=O)C2)cc1 (configuration not stated) | 1 | -3 | 26* | -2 | 2 | -7 | 1
CCCOc1ccc(OCCNC2CCCC2)cc1 | -2 | -4 | 26* | -5 | -1 | 0 | 3
Clc1cccc(CN2CCN(Cc3ccco3)CC2)c1 | 1 | -2 | 25* | 2 | -2 | -1 | -5
CCCc1ccc(Oc2cn[nH]c2-c2ccc(O)c(C)c2O)cc1 | 3 | -7 | 27* | 14 | 4 | -1 | 31*
COc1cc2c(cc1OC)C(C)N(C(=O)c1cc3c(s1)-c1ccccc1OC3)CC2 (configuration not stated) | -1 | 3 | 25* | 4 | 0 | 3 | 5
COc1cc(C(=O)OC(C)CN2C(C)CCCC2C)cc(OC)c1OC (configuration not stated) | 1 | 1 | 32* | 2 | 0 | -3 | -6
Cc1cccc(NC(=O)CCN2CCC(C)CC2)c1 | 2 | -3 | 27* | 5 | 7 | 0 | -5
COCC(=O)N(C)C[C@@H]1Oc2ncc(Br)cc2C(=O)N([C@@H](C)CO)C[C@H]1C | 2 | -2 | -14 | -9 | 4 | -10 | nt
COc1ccc(S(=O)(=O)N2CCOCC2)cc1NC(=O)c1cccs1 | -3 | 3 | -9 | 2 | -2 | -2 | nt
OC(CNCCC1C=Nc2ccccc21)Cn1c2ccc(Cl)cc2c2cc(Cl)ccc21 (configuration not stated) | 0 | 18 | 28* | 13 | -3 | 0 | 42*
O=C(NNC(=O)c1cccc(S(=O)(=O)N2CCN(c3ccccc3)CC2)c1)c1ccc(Cl)cc1 | 1 | -2 | 25* | -10 | 1 | -3 | 4
CC(C)=CCC[C@](C)(O)C1CC[C@]2(C)C1[C@H](O)CC1[C@@]3(C)CC[C@H](O[C@@H]4O[C@H](CO)[C@@H](O)[C@H](O)[C@H]4O[C@@H]4O[C@H](CO)[C@@H](O)[C@H](O)[C@H]4O)C(C)(C)C3CC[C@]12C (some centres not stated) | 3 | 2 | 3 | 3 | -3 | 2 | nt
O=C(COC(=O)c1ccccc1F)Nc1ccc(S(=O)(=O)N2CCOCC2)cc1 | 2 | 7 | 27* | 14 | -5 | -1 | 6
Cc1n[nH]c(C)c1S(=O)(=O)N1CCCC(C(=O)O)C1 (configuration not stated) | 0 | 4 | -2 | -5 | 0 | -3 | nt
CCN1C(=O)N(C)C(N(O)C(=O)NC)C1(C)C (configuration not stated) | 2 | 4 | 26* | -7 | 1 | 1 | -6
COc1ccc(CN2C[C@@]3(O)CC[C@@H](O)[C@@H](OC)[C@@H]3[C@@]2(C)[C@H](O)CC=C(C)C)cc1 | -4 | -2 | 6 | -1 | 4 | -1 | nt
C=CCNc1nc(NCc2cccc(OC)c2)c2sc(-c3ccccc3)cc2n1 | -2 | -5 | 26* | 14 | -2 | -4 | 26*
O=C(N/N=C\c1ccc(Cl)s1)c1ccc(Cn2cccn2)o1 | -3 | -6 | 6 | 0 | 1 | 1 | nt
COC(=O)CCC(=O)OC1(C)C(=O)C=C2C=C3CCCN3C=C2C1=O (configuration not stated) | 1 | 9 | 4 | -8 | -4 | 8 | nt
Cc1nc2ccccc2cc1C(=O)N/N=C/c1cccc([N+](=O)[O-])c1 | -1 | -8 | 25* | 4 | 1 | 1 | 8
O=S(=O)(c1cc(C(F)(F)F)ccc1Cl)N1CCN(c2ccccn2)CC1 | 0 | -3 | 3 | 2 | 0 | -1 | nt
SMILES | UHRF1 binding | TCR-CD3 inh | ARFGAP1 inh | ASAP1 GAP inh | MBD2 DNA inh | LEDGF integ inh | ARFGAP1 inh conf
CC1CC(C)(C)CC2(C1)NC(=O)N(CC(=O)Nc1cc(C(F)(F)F)ccc1N1CCCCC1)C2=O (configuration not stated) | -2 | -1 | -9 | -11 | 0 | -9 | nt
CC(C)N(C(=O)NC(=O)Nc1ccc(S(=O)(=O)N2CCCC2)cc1)S(C)(=O)=O | 3 | 4 | 36* | 17 | -2 | 1 | 14
COc1ccc2[nH]c(=O)c(CN(C)C(=O)c3cccs3)cc2c1 | 0 | -8 | 2 | 2 | 5 | -1 | nt
COc1ccc(CNC(=O)c2ccc(S(=O)(=O)NCc3ccco3)cc2)cc1 | 1 | -3 | -1 | -1 | 2 | 3 | nt
CCC[C@H]1[C@@H](N(C)Cc2ccccc2)CC[C@@]23CCCN2C(=O)CCC[C@@H]13 | -1 | nt | nt | nt | -2 | 4 | nt
COc1ccccc1NC(=O)COC(=O)CCS(=O)(=O)c1ccc(C)cc1 | -2 | 3 | 2 | 3 | 6 | 2 | nt
CCC1CCC2(CC1)NC(=O)N(CC(=O)Nc1cccc(S(=O)(=O)N(C)c3ccccc3)c1)C2=O (configuration not stated) | 0 | 1 | 41* | 6 | -2 | 5 | -1
O=C(COc1ccc(Cl)cc1Cl)NCCSc1ccc(Cl)cc1 | 1 | -8 | 29* | 4 | 4 | 2 | -2
COc1ccc(-n2c(=O)c3c4c(sc3n3cnnc23)CC(C)CC4)cc1 (configuration not stated) | 1 | 7 | 27* | 16 | -5 | 0 | 62*
CCN1CCN(c2ccc(S(=O)(=O)N3CCOCC3)cc2NC(=O)/C=C/c2ccc(OC)cc2OC)CC1 | 0 | -4 | 33* | 21 | -4 | 0 | 23
CN1C(=O)N(CC(=O)Nc2cccc(S(=O)(=O)N(C)c3ccccc3)c2)C(=O)C12CCCCC2 | 2 | -4 | 3 | -4 | 2 | 0 | nt
COCCCn1c(C)cc(C(=O)CN2c3cccc4cccc(c34)S2(=O)=O)c1C | 1 | -4 | 32* | 25 | -1 | -8 | 36*
O=C(COC(=O)CCCNC(=O)c1ccc(Cl)cc1)NCc1ccccc1Cl | 0 | -4 | 8 | -5 | 3 | -1 | nt
CCCCCOC(=O)c1c(N)n(CCOC)c2nc3ccccc3nc12 | -5 | -6 | -6 | -6 | -6 | 5 | nt
CCC(C)C(=O)Nc1cc(OC)c(OC)cc1C(=O)O (configuration not stated) | 1 | -4 | 28* | -4 | 2 | 2 | 7
C=CC[C@@H]1NN2C(=O)[C@@H](CCCC)[C@@H]3c4ccccc4C=NN3[C@@H]2c2ccccc21 | 0 | nt | nt | nt | -1 | -2 | nt
O=C(NCCCO)C(=O)NCc1ccncc1 | -2 | 4 | 6 | -5 | 2 | 1 | nt

Assay outcomes from PubChem.
